# Test results from the EternaBench riboswitch data.
# System: MS2 coat protein
# Assay: apparent Kd, MS2 coat protein; higher = weaker binding; RNA-MaP array; FMN 200 µM where present
# In short: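 In 100 mM Tris-HCl pH 7.5, 80 mM KCl, 4 mM MgCl2, BSA, DTT, yeast tRNA and Tween-20, SNAP-549-labelled MS2 coat protein was titrated from 0.7 or 1.5 nM, doubling to 3 µM, over designs transcribed by stalled E. coli RNA polymerase on Illumina sequencing-chip clusters. This was done first without ligand, then with ligand held constant. After green signal was normalised to red-channel RNA signal and control-cluster median Fmax, the apparent Kd was taken as the median of filtered per-cluster binding-curve fits.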
# [1] = designed as: OFF switch for flavin mononucleotide, no ligand
# [2] = ligand present: flavin mononucleotide, designed as: OFF switch for flavin mononucleotide
# [3] = ligand present: flavin mononucleotide, designed as: ON switch for flavin mononucleotide
# [4] = designed as: ON switch for flavin mononucleotide, no ligand
Sequence,apparent Kd [1] [nM],apparent Kd [2] [nM],apparent Kd [3] [nM],apparent Kd [4] [nM]
GUGGUACAUGAGGAUCACCCAUGUUAGGAUAUCGCGUGAGGUUUUACUUACACACACACGAGAAGGGACGUCUU,47.5,36,–,–
GGUCCAGCAUGAGGAUAUGGCACCUUAUUGGUGCCAGAAGGCAUGUCUAUAGACAUGAGGAUCACCCAUGUAAUAAAUUGGACC,–,–,43.2,–
CAACCGUUGCAGAAGGUUAAAUAAUUUCUCAUCUUGUUUACAUGAGGAUCACCCAUGUAUUUGUUGAAGGAUAUGCAAGGGUUG,6.96,6.6,–,–
UAUAUAAUUAAGAGCUGGAACUCAACAUGAGGAUCACCCAUGUAGGAUAUCAGCACGAUAAGUGCUGAGAAGGACUACCAGCUC,18.2,20.4,–,–
AAUUCACAUGAGGAUCACCCAUGUCAGGAUAUGGUGACGCGGGUUUCGGUGCGUGUUGCCAGAAGGGACAGCUA,79.2,119,–,–
CUAGUAUAUCAGGAUAUGAUUUUAUAUAUUGGAUCAGAAGGGAUAACAUGAGGAUCACCCAUGUUGUGGAGUGA,110,360,–,–
ACAAUAAAGGGUCUGGUUCCAUACAUGAGGAUCACCCAUGUCAAGGAUAUAACGGACGGGCGCCGUUAGAAGGUGACGACUGCG,132,401,–,–
AUGAGGUCAGGAUAUGCAUGGCGGGACUUGCGUCGUGGCGUGGAGAAGGGACAUGAGGAUCACCCAUGUGGAGA,84.6,76.1,–,–
AAAAUGUAAGGAUAUCGUCCCGUAAAUAUCGGGAAAAUUGUCGAGAAGGUACAUGAGGAUCACCCAUGUUCCUG,16.7,18.2,–,–
AUGUAGGUAGGAUAUGCAUAGAUAUACAUUCAUGUGGAUUUACAUGAGGAUCACCCAUGUAGAAGGACCUAAAA,34.1,107,–,–
AGUACUACAGGAUAUACGAGGGAGGUCCACGUGACCCUUAUACAUGAGGAUCACCCAUGUAGAAGGGUAGUACA,80.3,16.4,–,–
UUUUAGCAGUCAGGAUAUGCAACGCACAACGACGCAGAAGGGACAUGAGGAUCACCCAUGUUAUGGUUCUGGUACUAUGACGUU,18.1,24.6,–,–
UCCUCGAUGUAGAAGGCCGCGUCCGGCUCACGCGGAGGAUAUACAUGAGGAUCACCCAUGUGUCUGUGGCUAAUAUGGUACGGA,120,14.4,–,–
UUAUUUAUACAAGGAUAUCUAUUAUAUUCACAUCCUACAUGAGGAUCACCCAUGUUAUAUAUUUUAGAGAAGGUGUAUUGUCUG,–,–,30.8,27.2
UAGUAUAAGGGCAUUAAACAUGAGGAUCACCCAUGUACGAUAGAGGAUAUGCAUUUCAGUUUAGAGUAGAAGGUUAGAGAAUUU,42.1,42.9,–,–
AUAUCCGAAGCAGGAUAUCGACGAGGUGUCGAGGUAGAGCGUACUCACAUGAGGAUCACCCAUGUCGAGAAGGGCUACAGGAUA,27.8,52.2,–,–
UUCGACGUCGUAGGAUAUGUAGGAUAUUCCUACAUGAGGAUCACCCAUGUUGACAUGGAAGAAGGACAGAAGGACGAUGUCCAU,–,–,6.4,301
GUAGCUAUUAAAGGAUAUUCAUACCGGAAACGGACAUGAGGAUCACCCAUGUGGCGAAAGCCUUGGGAGAAGGUUAUUAGCUAC,–,–,15.6,378
CUGAGCAAUGUAGGAUAUCGACUGGAUAACAGUCGAGAAGGACAUGAGGAUCACCCAUGUAAAUGAGUGAAUAAUAAAGCUCAG,1070,331,–,–
GAGCUAUGAGGAUAUGCAUAUAUACGGAUUCGUGUGGUACUACAUGAGGAUCACCCAUGUAGAAGGCGUGGCUG,19,20.8,–,–
UGGGCGAGCCCAGUACUCACACAUGAGGAUCACCCAUGUGACGAGGAUAUAGACAGCGAUGCGUACUAGAAGGCGUCACGGUAA,11,46.2,–,–
GAUGAGGUAGGAUAUACGAGAAGAUAGGGUAGAUAGAUAACACAUGAGGAUCACCCAUGUAGAAGGACCAGUAG,34.5,79.8,–,–
GCCAUCGCAUGAGGAUAUGCUCCCGUUUCGGGAGCAGAAGGCAUGUCAUAAGACAUGAGGAUCACCCAUGUAGCUAAGAUGGCA,–,–,12.1,310
GCAGCUAAUGCAGGAUAUCAGCACGUGUAGUGCUGAGAAGGGCACAUGAGGAUCACCCAUGUGAUCAAUUAAUUUUAAUGCUGC,29,159,–,–

Sequence,apparent Kd [1] [nM],apparent Kd [2] [nM],apparent Kd [3] [nM],apparent Kd [4] [nM]
CUGACCUGUGUCAGGAUAUCGUUUGCCAUUGUGACUGAGAAGGGACAUGAGGAUCACCCAUGUCGAGCGACGGG,28.4,35.6,–,–
GGUGGUCUUGUGAGGAUAUGGUUGGAUGCAUAUGAUCAGAAGGCACAUGAGGAUCACCCAUGUGGAAUACCACU,37.3,234,–,–
GCACUUAGAGUUGAACCGUUACUAACAUGAGGAUCACCCAUGUAGGAUAUGCUAAUAGUAUUGAAGCAGAAGGACACUAAGUGC,5.46,5.88,–,–
CAUGUCCUCACAGGAUAUGCACCACUUUGUGGUGCAGAAGGGUGGAUACAUGAGGAUCACCCAUGUGGACAUGAUAUAUUUAAU,–,–,57.2,608
GCACUUACGUUAGGAUAUGGAUCGGAAAACGAUCCAGAAGGAAUAUGGGAACAUGAGGAUCACCCAUGUUCCACAGACAAGUGC,–,–,25.9,43.3
GAUCUGGCAGGAUAUACAUGAGGAUCACCCAUGUGCGAGCUAGCGAAAGCUAGCUCAGGUAGAAGGGUCAGAUC,12.7,15.5,–,–
AUUGUAGGAGGAUAUACAUGAGGAUCACCCAUGUCGUCCCAGGAGGACACCUUCCCAUGUAGAAGGCCUGGGAC,31.4,19.3,–,–
CCCACGCAUGAGAAGGGACAGGCGUGCAAUUCGACAUGAGGAUCACCCAUGUCAGGAUAUCAGUUAAGGUGGGCAGAACCGAUG,15.4,57.3,–,–
CCUCCACAUGAGGAUCACCCAUGUCAGGAUAUCGUGUGCGCGUUUUCGGUCUUUCGCGCGAGAAGGGACGACUG,27.3,28.4,–,–
GUGGUCAGACAUGAGGAUCACCCAUGUGGAAUAAAUAAGGAGAAGGAUAUGCAAUAUAGGAUAUAGCAGAAGGUCUGGUUGGUG,–,–,92.7,80.1
AGCACGAAAGUGCAACGAUGUAGCAGAAGGACAUGAGGAUCACCCAUGUAACGAGUAACUCGAAUGUAGGAUAUGCUACAUCGA,25,157,–,–
GACAAACAUGAGGAUCACCCAUGUUCAGACGAACAAGGAUAUGUGUGGAAACCGUACUAUACAGAAGGUGUCUGUC,–,–,23.8,39.7
UAAAACCUAGGAUAUACAUGAGGAUCACCCAUGUUCGAAGGAGCCCAAGUGACUUCUAGUAGAAGGAGGGCGAA,18.8,23,–,–
UUGGACGUCGUAGGAUAUGUAGGAUAUUCCUACAUGAGGAUCACCCAUGUUGCCAUGGAAGAAGGACAGAAGGACGAUGUCCAU,–,–,4.48,253
UUACUGAUAUAGAAGGGUAUAUGGGAAUUACAUGAGGAUCACCCAUGUUUUAUAGGAUAUGUAUAUAGUAUUUAAUCAAGUUUA,34.6,27.1,–,–
UUAAAUCAUGUAGGAUAUGCAUGGCGAAGCUACGCAGAAGGACAUGAGGAUCACCCAUGUUAUAGCGUCCGAUUAAGGAUGCAA,91.9,216,–,–
CCCUCACAUGAGGAUCACCCAUGUCCUAGCCCGUCAGGAUAUAGCCCGCAUCCGCUGCGGCUAGAAGGGACAGCUG,–,–,141,190
AUUUAAUUUAAUAAGAUCACAUGAGGAUCACCCAUGUUAUAAUAGGAUAUCAGCUCGUGUAGAGCUGAGAAGGAUUAUAACAUG,66.3,35.1,–,–
ACGACGAAAGUCGAACGAUGUAGCAGAAGGACAUGAGGAUCACCCAUGUCAGCUGUAACAGCCAUGUAGGAUAUGCUACAUCGA,4.35,5.67,–,–
ACAUGAGGAUCACCCAUGUAUUACAUGGUUAAGUUUAUUAACAGAAGGCGAAAAUACUUAUUGUUCGAGGAUAUGUAAUCAAUU,38,54.3,–,–
CGGGAGCCGAAGGGCGAAAGCCCACAUGAGGAUCACCCAUGUAGAAGGCGGGCCGCAACGCGGCCCGAGGAUAUACAGGCUCCA,5.99,10.5,–,–
UAUAUAAUUAAGAGCUGGCUCAAAACAUGAGGAUCACCCAUGUAGGAUAUCAGCACGAUAAGUGCUGAGAAGGACAUCCAGCUC,16.9,24.5,–,–
AGUGUGUGGCAGGAUAUGCUGUUGAUUCGGGCAGCAGAAGGGUCUACAUGAGGAUCACCCAUGUAAGCGGUUGA,257,413,–,–
UUCCUCGUUGUGAGGAUAUCGUCCGUGUUUUGUUACGAGAAGGCACAUGAGGAUCACCCAUGUUACUUGAUGUU,18.7,110,–,–
